In paper PMC9124159 (Molecular Diversity, 2022):
In brackets after ≈: the same amount, converted by molar mass. Several values for one entry are separate records, joined by “and”; a condition that tells them apart may be missing. Equal values may be shown once. Entries after “also recorded” stand apart in the source; their conditions may differ. Read-outs that look alike come from different tables or passages of the source.

Key:
[1] = tested on: GFP reporter strain of Mtb (Mtb pMSp12: GFP); assay type: cell-based, Mycobacterium tuberculosis
Vero cell line = test: MTT cytotoxicity assay, Vero cells; assay type: cell-based; conditions: 48 h
How it was run: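 Vero cells plated at 3.0 × 10³ cells/well, 24 h at 37 °C, 5% CO2. Then 48 h exposure to test compound at 1, 5 or 10 µM in 0.15% DMSO, triplicate technical repeats. Positive control was 0.2% Triton X-100 for 15 min. Cells PBS-rinsed, MTT 0.5 mg/ml final for 4 h, formazan dissolved in DMSO. Absorbance 560 nm against 630 nm background; survival vs untreated cells; SD, n = 3.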

[2] = tested on: BJ-5ta (hTERT immortalized Human skin fibroblasts); test: MTT cytotoxicity assay, BJ-5ta cells; assay type: cell-based; conditions: BJ-5ta, 48 h, MTT
How it was run: (§1)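 BJ-5ta fibroblasts seeded at 1.8 × 10⁴ cells/well, 24 h at 37 °C, 5% CO2. Then exposed 48 h to test compound at 1, 5 or 10 µM in 0.15% DMSO, 3 technical repeats. Dead-cell control was 0.2% Triton X-100 for 15 min. After PBS rinses, MTT 0.5 mg/ml final for 4 h, formazan dissolved in DMSO. A560 minus A630, DMSO-blank-corrected, % of untreated cells; mean ± SD.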

[3] = MTT cytotoxicity assay, BJ-5ta cells; assay type: cell-based, Human; conditions: human, BJ-5ta cells (hTERT immortalized human skin fibroblasts)
How it was run: as §1

H37Rv strain of Mtb = H37Rv strain of Mtb in vitro; cited from earlier work

Compound	MIC90 [1]	other results
c1ccc(Nc2ncnc3[nH]ccc23)cc1 [Compound 1, N-phenyl-7H-pyrrolo[2,3-d]pyrimidin-4-amine]	62.5 µM (≈ 13.1 µg/mL)	
Fc1cccc(Nc2ncnc3[nH]ccc23)c1 [Compound 3, N-(3-fluorophenyl)-7H-pyrrolo[2,3-d]pyrimidin-4-amine]	> 125 µM	
Brc1ccc(Nc2ncnc3[nH]ccc23)cc1 [Compound 10, N-(4-bromophenyl)-7H-pyrrolo[2,3-d]pyrimidin-4-amine]	3.9 µM and 3.90 µM	
c1ccc(Oc2ccc(Nc3ncnc4[nH]ccc34)cc2)cc1 [Compound 11, N-(4-phenoxyphenyl)-7H-pyrrolo[2,3-d]pyrimidin-4-amine]	0.488 µM (≈ 0.148 µg/mL)	MIC90 ([1]; […], no unit printed in the conclusion): 0.488; Cytotoxicity (in words) (Vero cell line): no potential cytotoxicity risk; Cytotoxicity (in words) (Vero cell line; listed as N-(4-phenoxy phenyl)-7H-pyrrolo[2,3-d]pyrimidin-4-amine): non-cytotoxic; Cell viability reduction (Vero cell line; highest concentration tested (1, 5, 10 µM tested)): no cell viability reduction observed; Cytotoxicity (in words) [2]: weakly cytotoxic; also recorded: weak cytotoxicity; viability at 48 h, 1 µM [3]: 115%
c1nc(Nc2ccc(N3CCOCC3)cc2)c2cc[nH]c2n1 [Compound 15, N-(4-morpholinophenyl)-7H-pyrrolo[2,3-d]pyrimidin-4-amine]	3.906 µM and 3.90 µM	
c1ccc(CCCNc2ncnc3[nH]ccc23)cc1 [Compound 22, N-(3-phenylpropyl)-7H-pyrrolo[2,3-d]pyrimidin-4-amine]	14.45 µM (≈ 3.65 µg/mL)	
c1ccc(CCCCNc2ncnc3[nH]ccc23)cc1 [Compound 23, N-(4-phenylbutyl)-7H-pyrrolo[2,3-d]pyrimidin-4-amine]	3.713 µM and 3.71 µM	
OCCNCCNc1ncnc2[nH]ccc12 [Compound 26, 2-((2-((7H-pyrrolo[2,3-d]pyrimidin-4-yl)amino)ethyl)amino)ethan-1-ol]	125 µM (≈ 27.7 µg/mL)	
CC(C)OCCCNc1ncnc2[nH]ccc12 [Compound 27, N-(3-isopropoxypropyl)-7H-pyrrolo[2,3-d]pyrimidin-4-amine]	125 µM (≈ 29.3 µg/mL)	
CO[C@H]1/C=C/O[C@@]2(C)Oc3c(C)c(O)c4c(O)c(c(/C=N/N5CCN(C)CC5)c(O)c4c3C2=O)NC(=O)/C(C)=C\C=C\[C@H](C)[C@H](O)[C@@H](C)[C@@H](O)[C@@H](C)[C@H](OC(C)=O)[C@@H]1C [RF, rifampicin]		MIC (H37Rv strain of Mtb): 0.09 µM (≈ 0.0741 µg/mL)
N-(2-methoxy-4-nitrophenyl)-7H-pyrrolo[2,3-d]pyrimidin-4-amine [Compound 14]	> 125 µM	
N-(3-(trifluoromethyl)phenyl)-7,7a-dihydro-1H-pyrrolo[2,3-d]pyrimidin-4-amine [Compound 4]	62.5 µM	
N-(3-morpholinopropyl)-7H-pyrrolo[2,3-d]pyrimidin-4-amine [Compound 28]	125 µM	
N-(3-nitrophenyl)-7H-pyrrolo[2,3-d]pyrimidin-4-amine [Compound 13]	62.5 µM	
